ChEMBL document CHEMBL1153852, “Steroidal lactones as inhibitors of 17beta-hydroxysteroid dehydrogenase type 5: chemical synthesis, enzyme inhibitory activity, and assessment of estrogenic and androgenic activities” (Eur J Med Chem, 2009)
pIC50: −log10 of the molar value. Activity calls are given as the source filed them. The rule behind the calls is not given here.

Assays:
[1] = biological target: T1, Aldo-keto reductase family 1 member C3 (Homo sapiens) (UniProt P42330); assay: Inhibition of human 17beta-HSD5 expressed in HEK293 cells assessed as enzyme-mediated transformation of [14C]-4-androstene-3,17-dione in to [14C]-testosterone at 3 uM after 18 hrs; format: cell-based
T1 sequence (whole entry): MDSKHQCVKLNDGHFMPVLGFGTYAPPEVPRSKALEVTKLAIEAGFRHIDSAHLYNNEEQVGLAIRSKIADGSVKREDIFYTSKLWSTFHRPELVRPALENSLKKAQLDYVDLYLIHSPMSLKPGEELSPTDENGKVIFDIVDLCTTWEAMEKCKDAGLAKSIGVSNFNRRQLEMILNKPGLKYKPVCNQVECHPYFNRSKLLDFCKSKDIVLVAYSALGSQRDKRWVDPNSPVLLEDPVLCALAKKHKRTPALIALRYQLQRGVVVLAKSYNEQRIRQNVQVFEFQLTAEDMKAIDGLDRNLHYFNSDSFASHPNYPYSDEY
Summary of the method: (§1)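 Intact HEK-293 cells stably over-expressing human 17β-HSD5, in freshly changed culture medium. [14C]-4-androstene-3,17-dione is added at 100 nM with inhibitor from an ethanolic solution; controls get ethanol only. After 18 h the conversion to [14C]-T is measured.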

[2] = biological target: T1, Aldo-keto reductase family 1 member C3 (Homo sapiens); assay: Inhibition of human 17beta-HSD5 expressed in HEK293 cells assessed as enzyme-mediated transformation of [14C]-4-androstene-3,17-dione in to [14C]-testosterone at 0.3 uM after 18 hrs; format: cell-based; summary of the method: as §1
[3] = biological target: T2, Aldo-keto reductase family 1 member C3 (Homo sapiens, UniProt P42330); assay: Inhibition of human 17beta-HSD5 expressed in HEK293 cells assessed as enzyme-mediated transformation of [14C]-4-androstene-3,17-dione in to [14C]-testosterone after 18 hrs; format: cell-based
T2 sequence (P42330 whole entry): T1 sequence (whole entry)
Summary of the method: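 Intact HEK-293 cells stably over-expressing human 17β-HSD5, in fresh culture medium. [14C]-4-androstene-3,17-dione 0.1 μM with inhibitor added in ethanol (ethanol alone as control), 18 h.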

[4] = biological target: T3, 17-beta-hydroxysteroid dehydrogenase type 2 (Homo sapiens) (UniProt P37059); assay: Inhibition of human 17beta-HSD2 expressed in HEK293 cells assessed as enzyme-mediated transformation of [14C]-testosterone in to [14C]-4-androstene-3,17-dione at 1 uM; format: cell-based
T3 sequence (whole entry): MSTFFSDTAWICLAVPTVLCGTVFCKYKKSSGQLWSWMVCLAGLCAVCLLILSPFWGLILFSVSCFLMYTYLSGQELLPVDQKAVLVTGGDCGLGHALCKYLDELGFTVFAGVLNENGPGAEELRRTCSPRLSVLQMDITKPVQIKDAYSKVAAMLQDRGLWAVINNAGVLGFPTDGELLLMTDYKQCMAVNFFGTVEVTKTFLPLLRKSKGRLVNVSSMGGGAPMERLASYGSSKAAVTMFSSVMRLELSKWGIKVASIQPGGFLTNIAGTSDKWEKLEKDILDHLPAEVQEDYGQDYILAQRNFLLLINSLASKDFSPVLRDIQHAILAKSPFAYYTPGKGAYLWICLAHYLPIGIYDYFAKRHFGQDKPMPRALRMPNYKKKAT

[5] = biological target: T3, 17-beta-hydroxysteroid dehydrogenase type 2 (Homo sapiens); assay: Inhibition of human 17beta-HSD2 expressed in HEK293 cells assessed as enzyme-mediated transformation of [14C]-testosterone in to [14C]-4-androstene-3,17-dione at 0.1 uM; format: cell-based
[6] = biological target: T4, Progesterone receptor (Rattus norvegicus) (UniProt Q63449); assay: Binding affinity to rat uterus progesterone receptor at 0.01 uM
T4 sequence (whole entry): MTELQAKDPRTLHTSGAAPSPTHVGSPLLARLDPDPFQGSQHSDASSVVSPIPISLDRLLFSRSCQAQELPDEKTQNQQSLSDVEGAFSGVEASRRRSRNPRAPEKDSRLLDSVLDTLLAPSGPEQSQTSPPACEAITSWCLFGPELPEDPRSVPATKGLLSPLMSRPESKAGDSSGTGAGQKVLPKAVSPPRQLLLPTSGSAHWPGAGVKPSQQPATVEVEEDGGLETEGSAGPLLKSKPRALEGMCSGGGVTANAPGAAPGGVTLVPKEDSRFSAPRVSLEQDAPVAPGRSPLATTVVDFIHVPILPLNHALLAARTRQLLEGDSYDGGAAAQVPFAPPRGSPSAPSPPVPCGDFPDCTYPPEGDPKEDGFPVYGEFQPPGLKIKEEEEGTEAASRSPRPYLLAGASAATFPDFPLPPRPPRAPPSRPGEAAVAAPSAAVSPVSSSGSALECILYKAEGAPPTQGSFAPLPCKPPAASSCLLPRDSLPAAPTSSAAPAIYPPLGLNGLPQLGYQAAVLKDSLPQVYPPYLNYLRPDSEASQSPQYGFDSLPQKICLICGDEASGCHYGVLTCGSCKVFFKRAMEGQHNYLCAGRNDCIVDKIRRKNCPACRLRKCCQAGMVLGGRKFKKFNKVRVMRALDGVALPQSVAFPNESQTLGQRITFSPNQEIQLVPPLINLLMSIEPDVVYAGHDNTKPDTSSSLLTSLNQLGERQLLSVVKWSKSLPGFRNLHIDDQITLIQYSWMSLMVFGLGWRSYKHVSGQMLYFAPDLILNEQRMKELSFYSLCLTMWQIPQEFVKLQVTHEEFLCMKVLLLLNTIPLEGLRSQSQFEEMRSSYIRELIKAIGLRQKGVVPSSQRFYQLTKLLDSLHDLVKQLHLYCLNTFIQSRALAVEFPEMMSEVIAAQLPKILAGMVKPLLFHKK

[7] = biological target: T5, 17-beta-hydroxysteroid dehydrogenase type 1 (Homo sapiens) (UniProt P14061); assay: Inhibition of human 17beta-HSD1 expressed in HEK293 cells assessed as enzyme-mediated transformation of [14C]-E1 in to [14C]-E2 at 1 uM; format: cell-based
T5 sequence (whole entry): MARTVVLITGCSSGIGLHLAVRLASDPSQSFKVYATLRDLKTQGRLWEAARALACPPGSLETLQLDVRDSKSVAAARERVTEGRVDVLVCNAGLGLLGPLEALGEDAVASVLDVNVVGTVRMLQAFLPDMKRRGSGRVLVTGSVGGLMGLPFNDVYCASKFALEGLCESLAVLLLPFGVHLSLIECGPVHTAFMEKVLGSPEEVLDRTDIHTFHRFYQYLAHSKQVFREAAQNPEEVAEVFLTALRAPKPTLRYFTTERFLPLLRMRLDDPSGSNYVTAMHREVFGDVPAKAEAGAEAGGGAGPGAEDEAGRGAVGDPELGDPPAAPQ

[8] = biological target: T5, 17-beta-hydroxysteroid dehydrogenase type 1 (Homo sapiens); assay: Inhibition of human 17beta-HSD1 expressed in HEK293 cells assessed as enzyme-mediated transformation of [14C]-E1 in to [14C]-E2 at 0.1 uM; format: cell-based
[9] = biological target: T6, 17-beta-hydroxysteroid dehydrogenase type 3 (Homo sapiens) (UniProt P37058); assay: Inhibition of human 17beta-HSD3 expressed in HEK293 cells assessed as enzyme-mediated transformation of [14C]-4-androstene-3,17-dione in to [14C]-testosterone at 0.1 uM; format: cell-based
T6 sequence (whole entry): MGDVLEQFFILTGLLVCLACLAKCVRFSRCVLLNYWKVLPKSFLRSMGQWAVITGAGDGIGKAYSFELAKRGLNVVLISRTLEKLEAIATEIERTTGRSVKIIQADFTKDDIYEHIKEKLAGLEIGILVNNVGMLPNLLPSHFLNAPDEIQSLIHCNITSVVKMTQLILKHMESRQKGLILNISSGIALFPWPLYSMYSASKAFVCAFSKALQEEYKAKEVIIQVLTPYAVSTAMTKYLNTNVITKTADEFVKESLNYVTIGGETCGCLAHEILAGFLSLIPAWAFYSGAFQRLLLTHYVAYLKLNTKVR

[10] = biological target: T6, 17-beta-hydroxysteroid dehydrogenase type 3 (Homo sapiens); assay: Inhibition of human 17beta-HSD3 expressed in HEK293 cells assessed as enzyme-mediated transformation of [14C]-4-androstene-3,17-dione in to [14C]-testosterone at 1 uM; format: cell-based

SMILES | inhibition [1] [%] | inhibition [2] [%] | pIC50 [3] | other results
C[C@]12CC[C@@H]3c4ccc(O)cc4CC[C@H]3[C@@H]1CC[C@]21CCC(=O)O1 | 45 | 22 |  | 
C[C@]12CC[C@@H]3c4ccc(O)cc4CC[C@H]3[C@@H]1CC[C@@]21CCCCC(=O)O1 | 93 | 90 | 7.38 | 
COC1CC[C@@]2(CC[C@H]3[C@@H]4CCc5cc(O)ccc5[C@H]4CC[C@@]32C)O1 (stereo in doubt; 7) | 4 | 0 |  | 
C[C@]12CC[C@@H]3c4ccc(O)cc4CC[C@H]3[C@@H]1CC[C@@]21CC=CC(=O)O1 | 92 | 79 | 7.31 | 
C[C@]12CC[C@@H]3c4ccc(O)cc4CC[C@H]3[C@@H]1CC[C@@]21CCC(O)O1 (mixture of isomers) | 61 | 19 |  | 
CCCC1CC[C@@]2(CC[C@H]3[C@@H]4CCc5cc(O)ccc5[C@H]4CC[C@@]32C)OC1=O (mixture of isomers) | 83 | 41 |  | 
CC1CC[C@@]2(CC[C@H]3[C@@H]4CCc5cc(O)ccc5[C@H]4CC[C@@]32C)OC1=O (mixture of isomers) | 94 | 93 | 7.80 | Activity [4]: Active; Activity [5]: Active
C[C@]12CC[C@@H]3c4ccc(O)cc4CC[C@H]3[C@@H]1CC[C@@H]2O |  |  |  | Activity [6]: 6%
C[C@]12CCC(=O)CC1C(=O)C[C@@H]1[C@@H]2CC[C@@]2(C)[C@H]1CC[C@@]21CCC(=O)O1 (stereo not given in full) | 45 | 14 |  | 
CC1CC[C@@]2(CC[C@H]3[C@@H]4CCc5ccccc5[C@H]4CC[C@@]32C)OC1=O (stereo not given in full) | 94 | 91 | 8.21 | inhibition [7]: 21%; inhibition [8]: 21%; inhibition [9]: 25%; inhibition [10]: 64%
C[C@]12CCC(=O)C=C1CC[C@@H]1[C@@H]2CC[C@@]2(C)[C@H]1CC[C@@]21CCC(=O)O1 | 61 | 19 |  | 
C[C@]12CC[C@@H]3c4ccc(O)cc4CC[C@H]3[C@@H]1C[C@@H]1CC(=O)O[C@@H]12 | 62 | 30 |  | 
C[C@]12CC[C@@H]3c4ccc(O)cc4CC[C@H]3[C@@H]1C[C@@H]1CCCC(=O)O[C@@H]12 | 91 | 70 | 7.18 | 
C[C@]12CCC(=O)C[C@@H]1CC[C@@H]1[C@@H]2CC[C@]2(C)[C@@H](O)CC[C@@H]12 |  |  |  | Activity [6]: 3%
C[C@]12CCC3(CCC(=O)O3)CC1CC[C@@H]1[C@@H]2CC[C@@]2(C)[C@H]1CC[C@@]21CCC(=O)O1 (stereo not given in full) | 29 | 7 |  | 
C[C@]12CCC(=O)C=C1CC[C@@H]1[C@@H]2CC[C@]2(C)C(=O)CC[C@@H]12 | 45 | 21 |  | 
C[C@@H]1C[C@H]2[C@@H]3CCC4=CC(=O)C=C[C@]4(C)[C@@]3(F)[C@@H](O)C[C@]2(C)[C@@]1(O)C(=O)CO |  |  |  | Activity [6]: 0%
COC1CC[C@@]2(CC[C@H]3[C@@H]4CCc5cc(O)ccc5[C@H]4CC[C@@]32C)O1 (stereo in doubt; 8) | 16 | 0 |  | 
C[C@]12CC[C@@H]3c4ccc(O)cc4CC[C@H]3[C@@H]1CC[C@@]21CCCC(=O)O1 | 95 | 92 | 7.70 | inhibition [9]: 25%; Activity [4]: Active; inhibition [10]: 34%; Activity [5]: Active
CC(=O)S[C@@H]1CC2=CC(=O)CC[C@]2(C)[C@H]2CC[C@@]3(C)[C@@H](CC[C@@]34CCC(=O)O4)[C@H]12 | 57 | 27 |  | 
CC1CC(=O)O[C@]2(CC[C@H]3[C@@H]4CCc5cc(O)ccc5[C@H]4CC[C@@]32C)C1 (mixture of isomers) | 94 | 88 | 7.72 | 
C[C@]12CCC(=O)CC1CC[C@@H]1[C@@H]2CC[C@@]2(C)[C@H]1CC[C@@]21CCC(=O)O1 (stereo not given in full) | 63 | 15 |  | 
COC(=O)C1CC[C@@]2(CC[C@H]3[C@@H]4CCc5cc(O)ccc5[C@H]4CC[C@@]32C)OC1=O (mixture of isomers) | 92 | 78 | 7.14 | 
C[C@]12CC[C@@H]3c4ccc(O)cc4CC[C@H]3[C@@H]1C[C@H]1CCC(=O)O[C@H]12 | 52 | 6 |  | 
C[C@]12CC[C@@H]3c4ccc(O)cc4CC[C@H]3[C@@H]1CC[C@@]21CCC(=O)O1 | 79 | 47 |  | 
C[C@]12CC[C@@H]3c4ccc(O)cc4CC[C@H]3[C@@H]1C[C@@H]1CCC(=O)O[C@@H]12 | 85 | 55 |  | 
C=CCC1CC[C@@]2(CC[C@H]3[C@@H]4CCc5cc(O)ccc5[C@H]4CC[C@@]32C)OC1=O (mixture of isomers) | 91 | 68 | 6.97 | 
